Measurements taken from ChEMBL document CHEMBL2040834, “Synthesis, crystal structures and electronic properties of isomers of chloro-pyridinylvinyl-1H-indoles” (Eur J Med Chem, 2012).
≈ marks a conversion by molar mass, not a printed value.

Columns and labels:
[1] = Solubility of the compound in 0.1 M of boric acid at pH 9 by HTS-PCF filter plate analysis; type: physicochemical; conditions: buffer
How it was run: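 Solubility measured by filter-plate filtration at 2.5% final DMSO. Buffers: pH 1.0 (0.1 M HCl, 20 mM NaCl), pH 7.4 (50 mM phosphate, 30 mM NaCl), pH 9.0 (0.1 M boric acid, 20 mM NaCl). Filtrate quantified by C18 LC/MS with UV detection at 254 nm, using a 5–95% acetonitrile gradient in 0.1% acetic acid.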

[2] = target: T1, Tryptophan 2,3-dioxygenase (Homo sapiens, UniProt P48775); assay: Inhibition of human purified TDO assessed as formation of kynurenine from N-formylkynurenine preincubated for 10 mins measured after 5 to 20 mins by discontinuous colorimetric method
[3] = target: T1, Tryptophan 2,3-dioxygenase; assay: Inhibition of human purified TDO assessed as initial rate of L-Trp oxidation at 100 uM of substrate concentration
[4] = target: T1, Tryptophan 2,3-dioxygenase; assay: Competitive inhibition of human purified TDO by Henri-Michaelis-Menten equation analysis
How it was run: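 Recombinant human TDO expressed in E. coli, purified. Kynurenine formation read at 480 nm with Ehrlich's reagent after TCA stop and 65 °C hydrolysis. L-Trp and inhibitor concentrations both varied. Initial rates fitted to Henri–Michaelis–Menten equation for competitive Ki; Km obtained from the same data.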

T1 sequence (P48775 whole entry): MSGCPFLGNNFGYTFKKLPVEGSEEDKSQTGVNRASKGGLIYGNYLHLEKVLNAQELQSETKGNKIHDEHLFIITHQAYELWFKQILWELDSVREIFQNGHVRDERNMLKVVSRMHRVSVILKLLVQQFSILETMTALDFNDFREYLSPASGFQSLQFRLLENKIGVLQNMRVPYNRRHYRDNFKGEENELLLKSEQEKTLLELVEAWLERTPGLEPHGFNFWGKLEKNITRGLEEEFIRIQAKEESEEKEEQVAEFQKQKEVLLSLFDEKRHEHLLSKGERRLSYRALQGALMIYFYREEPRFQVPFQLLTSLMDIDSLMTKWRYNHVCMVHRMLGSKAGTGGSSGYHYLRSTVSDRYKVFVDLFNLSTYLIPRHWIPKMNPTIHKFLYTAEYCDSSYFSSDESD

solubility [1]	IC50 [2]	IC50 [3]	Ki [4]	SMILES
32.1 mg/mL (≈ 126 mM)	5 µM			Clc1ccc2c(/C=C/c3cccnc3)c[nH]c2c1
76 mg/mL (≈ 298 mM)	10 µM			Clc1ccc2[nH]cc(/C=C/c3cccnc3)c2c1
6 mg/mL (≈ 23.6 mM)	> 50 µM	32 µM	21 µM	Clc1cccc2c(/C=C/c3cccnc3)c[nH]c12
